Measured values from ChEMBL document CHEMBL3259575, “Evaluation of a large library of (thiazol-2-yl)hydrazones and analogues as histone acetyltransferase inhibitors: enzyme and cellular studies” (2014).
Active and inactive are the calls of the source. The calls are words filed in the database; no cut-off is given here.

Legend:
[1] = target: Histone acetyltransferase KAT2B (Homo sapiens) (UniProt Q92831); test: Inhibition of recombinant human PCAF catalytic domain (492 to 658 aa) using histone H3 at 100 uM after 1 hr by radiochemical assay in presence of [acetyl-3H]-acetyl coenzyme A
Sequence of Histone acetyltransferase KAT2B (Homo sapiens) (Q92831 whole entry, looked up, the tested form may be a part): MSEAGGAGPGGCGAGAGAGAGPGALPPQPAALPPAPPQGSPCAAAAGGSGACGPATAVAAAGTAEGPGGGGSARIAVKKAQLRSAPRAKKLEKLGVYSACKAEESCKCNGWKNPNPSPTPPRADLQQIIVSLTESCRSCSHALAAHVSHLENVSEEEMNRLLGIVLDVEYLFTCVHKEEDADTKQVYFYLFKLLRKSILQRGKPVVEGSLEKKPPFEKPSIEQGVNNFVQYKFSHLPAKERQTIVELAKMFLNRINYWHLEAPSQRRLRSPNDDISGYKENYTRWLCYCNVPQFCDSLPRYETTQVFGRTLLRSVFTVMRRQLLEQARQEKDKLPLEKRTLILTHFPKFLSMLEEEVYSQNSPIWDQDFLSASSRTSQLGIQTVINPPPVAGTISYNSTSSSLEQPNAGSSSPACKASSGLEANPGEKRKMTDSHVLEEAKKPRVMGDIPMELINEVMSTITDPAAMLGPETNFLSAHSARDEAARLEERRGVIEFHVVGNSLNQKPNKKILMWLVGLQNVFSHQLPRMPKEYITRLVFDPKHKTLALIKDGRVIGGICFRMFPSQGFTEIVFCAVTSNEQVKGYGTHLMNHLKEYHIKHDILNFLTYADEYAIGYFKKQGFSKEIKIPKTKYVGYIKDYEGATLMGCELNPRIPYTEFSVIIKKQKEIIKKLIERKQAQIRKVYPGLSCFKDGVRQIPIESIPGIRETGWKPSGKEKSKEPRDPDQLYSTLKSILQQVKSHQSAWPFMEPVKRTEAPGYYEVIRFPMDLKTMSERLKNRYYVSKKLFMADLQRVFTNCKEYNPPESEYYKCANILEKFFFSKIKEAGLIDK

U-937 [2] = test: Induction of apoptosis in human U937 cells at 100 uM after 30 hrs by FACS analysis relative to control relative to CPTH6; type: functional
U-937 [3] = test: Induction of apoptosis in human U937 cells at 100 uM after 30 hrs by FACS analysis relative to control in presence of CPTH6; type: functional, cell-based
[4] = target: Histone acetyltransferase p300 (Homo sapiens) (UniProt Q09472); test: Inhibition of recombinant human p300 catalytic domain (1284 to 1673 aa) using histone H3 at 100 uM after 1 hr by radiochemical assay in presence of [acetyl-3H]-acetyl coenzyme A
Sequence of Histone acetyltransferase p300 (Homo sapiens) (Q09472 whole entry, the tested form may be a part): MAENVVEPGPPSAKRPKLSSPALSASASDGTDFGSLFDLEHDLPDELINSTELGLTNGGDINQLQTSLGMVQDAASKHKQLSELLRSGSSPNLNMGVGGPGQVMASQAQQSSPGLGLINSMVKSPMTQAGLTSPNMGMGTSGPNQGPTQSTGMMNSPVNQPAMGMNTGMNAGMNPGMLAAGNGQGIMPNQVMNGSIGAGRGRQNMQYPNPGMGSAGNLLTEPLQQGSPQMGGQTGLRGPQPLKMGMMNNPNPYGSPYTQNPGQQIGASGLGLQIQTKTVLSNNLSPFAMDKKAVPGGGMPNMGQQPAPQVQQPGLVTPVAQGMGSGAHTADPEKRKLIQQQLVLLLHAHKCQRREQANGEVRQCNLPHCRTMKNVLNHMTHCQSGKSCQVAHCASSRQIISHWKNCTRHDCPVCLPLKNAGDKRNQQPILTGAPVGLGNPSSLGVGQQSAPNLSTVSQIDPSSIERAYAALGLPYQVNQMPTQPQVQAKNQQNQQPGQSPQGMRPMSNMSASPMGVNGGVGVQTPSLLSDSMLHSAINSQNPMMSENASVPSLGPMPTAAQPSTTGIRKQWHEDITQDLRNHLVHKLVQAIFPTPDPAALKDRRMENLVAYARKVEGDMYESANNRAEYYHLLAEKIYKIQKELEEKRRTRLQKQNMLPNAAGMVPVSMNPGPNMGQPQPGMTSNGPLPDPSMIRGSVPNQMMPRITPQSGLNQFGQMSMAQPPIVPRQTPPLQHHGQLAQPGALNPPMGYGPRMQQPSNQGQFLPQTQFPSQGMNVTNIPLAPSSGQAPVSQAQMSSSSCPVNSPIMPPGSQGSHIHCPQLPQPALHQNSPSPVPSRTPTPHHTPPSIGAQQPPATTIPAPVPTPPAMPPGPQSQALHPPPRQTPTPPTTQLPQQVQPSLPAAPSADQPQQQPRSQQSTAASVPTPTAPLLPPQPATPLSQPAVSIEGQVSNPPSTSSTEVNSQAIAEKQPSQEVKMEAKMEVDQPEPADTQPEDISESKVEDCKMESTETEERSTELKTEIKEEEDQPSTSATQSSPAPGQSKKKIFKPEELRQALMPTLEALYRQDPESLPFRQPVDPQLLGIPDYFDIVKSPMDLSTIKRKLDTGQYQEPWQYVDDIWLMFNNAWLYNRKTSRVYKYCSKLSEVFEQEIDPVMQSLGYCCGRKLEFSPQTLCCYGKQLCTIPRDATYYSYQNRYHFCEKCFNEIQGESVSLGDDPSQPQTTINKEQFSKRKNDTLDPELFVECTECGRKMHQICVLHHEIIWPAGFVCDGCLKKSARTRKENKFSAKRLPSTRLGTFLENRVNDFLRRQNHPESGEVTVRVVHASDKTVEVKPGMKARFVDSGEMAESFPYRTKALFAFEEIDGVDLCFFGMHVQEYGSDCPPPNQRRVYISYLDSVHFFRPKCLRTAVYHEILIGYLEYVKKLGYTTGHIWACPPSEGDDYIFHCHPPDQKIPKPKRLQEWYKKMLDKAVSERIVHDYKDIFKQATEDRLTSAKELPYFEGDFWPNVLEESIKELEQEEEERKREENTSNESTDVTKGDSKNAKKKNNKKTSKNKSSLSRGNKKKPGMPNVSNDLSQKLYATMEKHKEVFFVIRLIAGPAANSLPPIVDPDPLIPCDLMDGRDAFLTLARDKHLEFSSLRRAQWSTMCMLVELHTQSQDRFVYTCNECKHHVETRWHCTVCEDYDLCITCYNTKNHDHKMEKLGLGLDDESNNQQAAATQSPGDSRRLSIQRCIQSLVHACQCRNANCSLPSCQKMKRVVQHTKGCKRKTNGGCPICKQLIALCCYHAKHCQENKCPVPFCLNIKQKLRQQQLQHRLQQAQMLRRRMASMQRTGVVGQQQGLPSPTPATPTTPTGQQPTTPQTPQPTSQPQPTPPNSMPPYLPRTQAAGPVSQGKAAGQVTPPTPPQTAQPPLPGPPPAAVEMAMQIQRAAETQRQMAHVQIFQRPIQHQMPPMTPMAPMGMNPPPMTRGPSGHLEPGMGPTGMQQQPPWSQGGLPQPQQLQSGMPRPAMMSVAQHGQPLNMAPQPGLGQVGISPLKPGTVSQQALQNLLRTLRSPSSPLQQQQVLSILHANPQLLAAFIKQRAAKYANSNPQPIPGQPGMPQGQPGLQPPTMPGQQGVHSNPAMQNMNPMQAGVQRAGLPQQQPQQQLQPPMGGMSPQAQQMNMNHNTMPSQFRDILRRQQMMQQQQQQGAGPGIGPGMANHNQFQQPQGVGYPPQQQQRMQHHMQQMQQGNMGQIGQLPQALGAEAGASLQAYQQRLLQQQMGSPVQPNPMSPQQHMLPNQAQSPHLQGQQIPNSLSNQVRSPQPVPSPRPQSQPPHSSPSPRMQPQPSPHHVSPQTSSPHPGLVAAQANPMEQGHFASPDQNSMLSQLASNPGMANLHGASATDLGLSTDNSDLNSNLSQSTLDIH

U-937 [5] = test: Induction of human U937 cell differentiation assessed as CD11c expression at 100 uM after 30 hrs by propidium iodide-based flow cytometry relative to control; type: functional
Procedure, shortened: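 U937 cells treated 30 h, then stained 1 h at 4 °C in dark with PE-conjugated anti-CD11c (mouse IgG1-PE isotype for controls), washed, resuspended in PBS with propidium iodide; flow cytometry, CD11c-positive percentage after subtracting PI-positive dead cells, versus control.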

HCT-116 [6] = test: Induction of apoptosis in human HCT116 cells at 100 uM after 30 hrs by FACS analysis relative to control; type: functional
Procedure, shortened: (§1)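 Cells cultured at 37 °C, 5% CO2 in RPMI-1640 plus 10% heat-inactivated FBS and antibiotics; treated 30 h; apoptosis read by FACS as the pre-G1 population, compared with untreated control.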

[7] = target: Histone acetyltransferase p300 (Homo sapiens) (UniProt Q09472); test: Inhibition of recombinant human p300 catalytic domain (1284 to 1673 aa) using histone H3 at 200 uM after 1 hr by radiochemical assay in presence of [acetyl-3H]-acetyl coenzyme A
[8] = target: Histone acetyltransferase p300 (Homo sapiens) (UniProt Q09472); test: Inhibition of recombinant human p300 catalytic domain (1284 to 1673 aa) using histone H3 at 400 uM after 1 hr by radiochemical assay in presence of [acetyl-3H]-acetyl coenzyme A
U-937 [9] = test: Induction of apoptosis in human U937 cells at 100 uM after 30 hrs by FACS analysis relative to control; type: functional; procedure, shortened: as §1
HCT-116 [10] = test: Cell cycle arrest at G1 phase in human HCT116 cells at 100 uM after 30 hrs by propidium iodide-based flow cytometry relative to control; type: functional
Procedure, shortened: (§2)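 Cells kept at 37 °C, 5% CO2 in RPMI-1640 with 10% heat-inactivated FBS, penicillin, streptomycin, L-glutamine, amphotericin B; plated at 2 × 10^5 cells/mL, exposed 30 h, then suspended in PBS with 0.1% sodium citrate, 0.1% NP40 and propidium iodide; 30 min room temperature in dark; flow cytometry, cell-cycle phase distribution versus untreated control.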

U-937 [11] = test: Cell cycle arrest in human U937 cells assessed as reduction in cells at S phase at 100 uM after 30 hrs by propidium iodide-based flow cytometry relative to control; type: functional; procedure, shortened: as §2
U-937 [12] = test: Cell cycle arrest at G1 phase in human U937 cells at 100 uM after 30 hrs by propidium iodide-based flow cytometry relative to control; type: functional; procedure, shortened: as §2

Row | Compound | inhibition [1] | fold change (FC) (U-937 [2]) | Activity (U-937 [3]) | inhibition [4] | Activity (U-937 [5]) | Activity (HCT-116 [6]) | inhibition [7] | inhibition [8] | Activity (U-937 [9]) | Activity (HCT-116 [10]) | Activity (U-937 [11]) | Activity (U-937 [12])
1 | Clc1ccc(-c2csc(N/N=C\c3c[nH]c4ccccc34)n2)cc1 | 0% | 1.5 | Active | 61% | Active | 10% | 79% | 97% | 44% | – | – | –
2 | C/C(=N/Nc1nc(-c2ccc(Cl)cc2)cs1)c1cc2ccccc2oc1=O | 11% | 1.5 | Active | 62% | Active | 10% | 86% | 97% | 44% | – | – | –
3 | CC(C)=NNc1nc(-c2cccc([N+](=O)[O-])c2)cs1 | 7% | – | – | 33% | – | 10% | 54% | 76% | – | Active | – | –
4 | Fc1ccc(-c2csc(NN=C3CCCC3)n2)cc1 | 12% | 1.5 | Active | 35% | Active | 10% | 62% | 91% | 44% | Active | Active | Active
5 | C/C(=N/Nc1nc(-c2ccc(Cl)cc2)cs1)c1ccccn1 | 10% | – | – | 51% | Active | – | 69% | 87% | – | – | Active | Active
6 | CC1CC/C(=N/Nc2nc(-c3cc4ccccc4oc3=O)cs2)C1 (stereo not drawn) | 13% | – | – | 41% | – | – | 52% | 69% | – | Active | – | –
